In ChEMBL document CHEMBL2406978, “A novel one-pot synthesis and preliminary biological activity evaluation of cis-restricted polyhydroxy stilbenes incorporating protocatechuic acid and cinnamic acid fragments” (2013):
Activity calls are given as the source filed them. The rule behind the calls is not given here.

Legend:
Aspergillus niger = assay: […] activity against Aspergillus niger A3 at 50 ug/ml after 24 hrs by agar well diffusion method relative to control; assay type: functional; conditions: A3, 24 h
Pseudomonas aeruginosa = assay: Antibacterial activity against Pseudomonas aeruginosa ATCC 10145 at 50 ug/ml after 24 hrs by agar well diffusion method; assay type: functional, organism-based
Bacillus spizizenii [1] = assay: Antibacterial activity against Bacillus subtilis ATCC 6633 at 50 ug/ml after 24 hrs by agar well diffusion method; assay type: functional
Candida albicans = assay: […] activity against Candida albicans ATCC 10231 at 50 ug/ml after 24 hrs by agar well diffusion method relative to nystatine; assay type: functional; conditions: ATCC 10231, 24 h
[2] = target: T1, Tyrosinase (Agaricus bisporus) (UniProt O42713); assay: Inhibition of mushroom tyrosinase using L-tyrosine as substrate at 23 uM after 30 mins by spectrophotometric analysis
T1 sequence (whole entry): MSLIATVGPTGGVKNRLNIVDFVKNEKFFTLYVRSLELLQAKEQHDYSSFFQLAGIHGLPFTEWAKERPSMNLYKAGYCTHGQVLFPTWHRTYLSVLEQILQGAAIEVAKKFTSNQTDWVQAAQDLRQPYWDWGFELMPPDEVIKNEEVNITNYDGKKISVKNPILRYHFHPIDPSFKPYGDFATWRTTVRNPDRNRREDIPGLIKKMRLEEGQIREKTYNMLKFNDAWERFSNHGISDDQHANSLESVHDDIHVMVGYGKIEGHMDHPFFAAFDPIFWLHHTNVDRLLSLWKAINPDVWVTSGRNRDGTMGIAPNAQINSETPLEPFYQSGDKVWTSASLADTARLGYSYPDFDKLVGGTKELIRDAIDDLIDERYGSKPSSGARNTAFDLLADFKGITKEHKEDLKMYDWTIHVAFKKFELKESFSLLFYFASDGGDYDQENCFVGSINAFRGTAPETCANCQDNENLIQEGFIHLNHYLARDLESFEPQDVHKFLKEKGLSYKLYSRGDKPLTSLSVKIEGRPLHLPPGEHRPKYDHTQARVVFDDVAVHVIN
Method in brief: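 Modified dopachrome method with L-tyrosine substrate, in 3 mL total: 1.0 mL 0.1 M phosphate buffer pH 6.8, 1.0 mL 1.5 mM tyrosine, 0.35 mL 0.2 mM inhibitor stock in DMSO, 0.35 mL water, and 0.30 mL mushroom tyrosinase at 192 U/mL. Reference used DMSO in place of inhibitor. Incubated 37 °C for 30 min, read at 475 nm; activity % = B/A × 100 (sample/reference absorbance).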

Staphylococcus aureus = assay: Antibacterial activity against Staphylococcus aureus ATCC 25923 at 50 ug/ml after 24 hrs by agar well diffusion method; assay type: functional, organism-based
Fusarium graminearum [3] = assay: […] activity against Fusarium graminearum ATCC 24373 at 50 ug/ml after 24 hrs by agar well diffusion method relative to control; assay type: functional; conditions: ATCC 24373, 24 h
[4] = tested on: Radical scavenging activity; assay: Antioxidant activity assessed as DPPH free radical scavenging activity at 3.3 uM measured every 10 mins; assay type: functional
Method in brief: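 Compound in methanol (0.5 mL) was added to 0.5 mL of 100 µM DPPH• stock solution, with a final compound level of 3.3 µM and DPPH•/substrate molar ratio 15 (radical in excess). Absorbance at 518 nm was read every 10 min until equilibrium. Methanol served as blank and caffeic acid as reference.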

Aspergillus flavus = assay: […] activity against Aspergillus flavus IMI 052104 at 50 ug/ml after 24 hrs by agar well diffusion method relative to control; assay type: functional; conditions: IMI 052104, 24 h
Escherichia coli = assay: Antibacterial activity against Escherichia coli ATCC 25922 at 50 ug/ml after 24 hrs by agar well diffusion method; assay type: functional, organism-based
Fusarium graminearum [5] = assay: […] activity against Fusarium graminearum ATCC 24373 at 0.17 umol/ml after 24 hrs by agar well diffusion method relative to control; assay type: functional, organism-based
Bacillus spizizenii [6] = assay: Antibacterial activity against Bacillus subtilis ATCC 6633 at 50 ug/ml after 24 hrs by agar well diffusion method relative to amikacin; assay type: functional; conditions: ATCC 6633, 24 h
Method in brief: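 Agar well diffusion on dried overlays of each test strain. Wells of 7 mm received 100 µL of sample at 0.5 mg/mL in DMSO, with DMSO wells as negative control. Positive controls were an amikacin 30 µg disc for bacteria and 100 µL nystatin 10000 IU/mL for C. albicans. Plates were held 60 min at 4 °C for diffusion, then incubated 24 h at 30 or 37 °C. Inhibition zones were measured in mm, in triplicate, and growth inhibition was expressed relative to the positive control.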

Row | Compound | inhibition at 50 µg/mL (Aspergillus niger) [%] | inhibition (Pseudomonas aeruginosa) | inhibition (Bacillus spizizenii [1]) | inhibition at 50 µg/mL (Candida albicans) [%] | inhibition [2] | inhibition (Staphylococcus aureus) | inhibition at 50 µg/mL (Fusarium graminearum [3]) [%] | Activity [4] | inhibition at 50 µg/mL (Aspergillus flavus) [%] | inhibition (Escherichia coli) | inhibition (Fusarium graminearum [5]) | inhibition at 50 µg/mL (Bacillus spizizenii [6]) [%]
1 | O=C(O)/C(=C/c1ccccc1)c1cc(O)c(O)cc1C(=O)O | 34 | inactive | inactive | 40 | Active | inactive | 89 | Active | 43 | inactive | Active | –
2 | O=C(O)c1ccc(O)c(O)c1 [PROTOCATECHUIC ACID] | 40 | – | – | – | Active | – | 76 | Active | 9 | – | – | –
3 | O=C(O)/C(=C/c1cc(O)c(O)c(O)c1)c1cc(O)c(O)cc1C(=O)O | 37 | inactive | inactive | 40 | Active | inactive | 71 | Active | 42 | inactive | – | –
4 | O=C(O)/C=C/c1ccc(O)c(O)c1 [CAFFEIC ACID] | 35 | – | – | – | Active | – | 63 | Active | 16 | – | – | –
5 | O=C(O)/C(=C/c1ccc(O)cc1)c1cc(O)c(O)cc1C(=O)O | 38 | inactive | inactive | 34 | Active | inactive | 72 | Active | 42 | inactive | – | –
6 | Oc1ccc(O)cc1 | – | – | – | – | Active | – | – | – | – | – | – | –
7 | CC(C)(C)c1cc(/C=C(/C(=O)O)c2cc(O)c(O)cc2C(=O)O)cc(C(C)(C)C)c1O | 44 | inactive | inactive | 40 | Active | inactive | 76 | Active | 52 | inactive | – | –
8 | O=C(O)/C(=C/c1ccc(O)c(O)c1)c1cc(O)c(O)cc1C(=O)O | 37 | inactive | inactive | 45 | Active | inactive | 72 | Active | 42 | inactive | – | –
9 | COc1cc(C(=O)O)c(/C(=C\c2cc(C(C)(C)C)c(O)c(C(C)(C)C)c2)C(=O)O)cc1OC | 44 | – | – | 48 | Active | – | 70 | 18% | 48 | – | – | 44
